According to ChEMBL document CHEMBL4689842, “EUbOPEN Chemogenomics Library wave 1” (2021):

Assays:
U2OS [1] = assay: Incucyte cell viability with U2OS; format: toxicity, cell-based; conditions: human, 10 µM, compound concentration 10 uM; note: filed as whole numbers so only -1 and 0 and 1 occur
U2OS [2] = assay: Multiplex assay against U2OS; format: toxicity, cell-based; conditions: human
Summary of the method: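 Compound was added to live cells that had been stained at seeding with Hoechst33342, BioTracker Green Microtubule Cytoskeleton Dye, MitoTracker Red and Annexin V Alexa Fluor 680, and imaging followed on a CQ1 microscope at 37°C and 5% CO2. CellPathfinder machine-learning gating divided cells into Hoechst high-intensity objects or normal cells, normal cells into healthy, pyknosed or fragmented nuclei, and pyknosed cells into mitotic or apoptotic. Tubulin, mitochondrial-mass and membrane-permeability phenotypes are per cents of healthy-nucleus cells.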

[3] = 12 h, 1 µM, compound concentration 1 uM, replicate 1
[4] = 12 h, 1 µM, compound concentration 1 uM, replicate 2
[5] = 12 h, 10 µM, compound concentration 10 uM, replicate 1
[6] = 12 h, 10 µM, compound concentration 10 uM, replicate 2
[7] = 24 h, 1 µM, compound concentration 1 uM, replicate 1
[8] = 24 h, 1 µM, compound concentration 1 uM, replicate 2
[9] = 24 h, 10 µM, compound concentration 10 uM, replicate 1
[10] = 24 h, 10 µM, compound concentration 10 uM, replicate 2
[11] = 48 h, 1 µM, compound concentration 1 uM, replicate 1
[12] = 48 h, 1 µM, compound concentration 1 uM, replicate 2
[13] = 48 h, 10 µM, compound concentration 10 uM, replicate 1
[14] = 48 h, 10 µM, compound concentration 10 uM, replicate 2

In the case of `Cl.NC[C@@H]1O[C@H](C23CC4CC(CC(C4)C2)C3)Cc2c1ccc(O)c2O`, the “Growth Rate” value (U2OS [1]; 6 h, replicate number 1, timepoint 6 hours) is reported as 0, the “Growth Rate” value (U2OS [1]; 12 h, replicate number 1, timepoint 12 hours) is reported as 0 and the “Growth Rate” value (U2OS [1]; 18 h, replicate number 1, timepoint 18 hours) is reported as 0. For the same compound, the “Growth Rate” value (U2OS [1]; 24 h, replicate number 1, timepoint 24 hours) was 0, the “Population Apoptotic (%)” value (U2OS [2]; [3]) was 60% and the “Population Fragmented Nuclei (%)” value (U2OS [2]; [3]) was 10%. For the same compound, the “Population Healthy Nuclei (%)” value (U2OS [2]; [3]) was 80%, the “Population Hoechst High Intensity Objects (%)” value (U2OS [2]; [3]) was 7% and the “Population Membrane Permeable-Phenotype (%)” value (U2OS [2]; [3]) was 5%. For the same compound, the “Population Mitochondria Different-Phenotype (%)” value (U2OS [2]; [3]) was 11%, the “Population Mitotic Cells (%)” value (U2OS [2]; [3]) was 40% and the “Population Normal (%)” value (U2OS [2]; [3]) was 92%. For the same compound, the “Population Pyknosed Nuclei (%)” value (U2OS [2]; [3]) was 9%, the “Population Tubulin-Different-Phenotype (%)” value (U2OS [2]; [3]) was 6% and the “Total Cell Count” value (U2OS [2]; [3]) was 116. For the same compound, the “Population Apoptotic (%)” value (U2OS [2]; [4]) was 0%, the “Population Fragmented Nuclei (%)” value (U2OS [2]; [4]) was 6% and the “Population Healthy Nuclei (%)” value (U2OS [2]; [4]) was 91%. The “Population Hoechst High Intensity Objects (%)” value (U2OS [2]; [4]) was 3%, the “Population Membrane Permeable-Phenotype (%)” value (U2OS [2]; [4]) was 2% and the “Population Mitochondria Different-Phenotype (%)” value (U2OS [2]; [4]) was 9%. For the same compound, the “Population Mitotic Cells (%)” value (U2OS [2]; [4]) was 100%, the “Population Normal (%)” value (U2OS [2]; [4]) was 96% and the “Population Pyknosed Nuclei (%)” value (U2OS [2]; [4]) was 2%. For the same compound, the “Population Tubulin-Different-Phenotype (%)” value (U2OS [2]; [4]) was 10%, the “Total Cell Count” value (U2OS [2]; [4]) was 95 and the “Population Apoptotic (%)” value (U2OS [2]; [5]) was 37%. The “Population Fragmented Nuclei (%)” value (U2OS [2]; [5]) was 31%, the “Population Healthy Nuclei (%)” value (U2OS [2]; [5]) was 36% and the “Population Hoechst High Intensity Objects (%)” value (U2OS [2]; [5]) was 8%. The “Population Membrane Permeable-Phenotype (%)” value (U2OS [2]; [5]) was 3%, the “Population Mitochondria Different-Phenotype (%)” value (U2OS [2]; [5]) was 13% and the “Population Mitotic Cells (%)” value (U2OS [2]; [5]) was 62%. For the same compound, the “Population Normal (%)” value (U2OS [2]; [5]) was 92%, the “Population Pyknosed Nuclei (%)” value (U2OS [2]; [5]) was 31% and the “Population Tubulin-Different-Phenotype (%)” value (U2OS [2]; [5]) was 5%. The “Total Cell Count” value (U2OS [2]; [5]) was 150, the “Population Apoptotic (%)” value (U2OS [2]; [6]) was 52% and the “Population Fragmented Nuclei (%)” value (U2OS [2]; [6]) was 39%. The “Population Healthy Nuclei (%)” value (U2OS [2]; [6]) was 32%, the “Population Hoechst High Intensity Objects (%)” value (U2OS [2]; [6]) was 10% and the “Population Membrane Permeable-Phenotype (%)” value (U2OS [2]; [6]) was 9%. The “Population Mitochondria Different-Phenotype (%)” value (U2OS [2]; [6]) was 22%, the “Population Mitotic Cells (%)” value (U2OS [2]; [6]) was 47% and the “Population Normal (%)” value (U2OS [2]; [6]) was 89%. The “Population Pyknosed Nuclei (%)” value (U2OS [2]; [6]) was 27%, the “Population Tubulin-Different-Phenotype (%)” value (U2OS [2]; [6]) was 27% and the “Total Cell Count” value (U2OS [2]; [6]) was 76. For the same compound, the “Population Apoptotic (%)” value (U2OS [2]; [7]) was 46%, the “Population Fragmented Nuclei (%)” value (U2OS [2]; [7]) was 11% and the “Population Healthy Nuclei (%)” value (U2OS [2]; [7]) was 79%. For the same compound, the “Population Hoechst High Intensity Objects (%)” value (U2OS [2]; [7]) was 7%, the “Population Membrane Permeable-Phenotype (%)” value (U2OS [2]; [7]) was 2% and the “Population Mitochondria Different-Phenotype (%)” value (U2OS [2]; [7]) was 3%. The “Population Mitotic Cells (%)” value (U2OS [2]; [7]) was 53%, the “Population Normal (%)” value (U2OS [2]; [7]) was 92% and the “Population Pyknosed Nuclei (%)” value (U2OS [2]; [7]) was 9%. For the same compound, the “Population Tubulin-Different-Phenotype (%)” value (U2OS [2]; [7]) was 9%, the “Total Cell Count” value (U2OS [2]; [7]) was 146 and the “Population Apoptotic (%)” value (U2OS [2]; [8]) was 42%. The “Population Fragmented Nuclei (%)” value (U2OS [2]; [8]) was 8%, the “Population Healthy Nuclei (%)” value (U2OS [2]; [8]) was 85% and the “Population Hoechst High Intensity Objects (%)” value (U2OS [2]; [8]) was 2%. The “Population Membrane Permeable-Phenotype (%)” value (U2OS [2]; [8]) was 5%, the “Population Mitochondria Different-Phenotype (%)” value (U2OS [2]; [8]) was 10% and the “Population Mitotic Cells (%)” value (U2OS [2]; [8]) was 57%. For the same compound, the “Population Normal (%)” value (U2OS [2]; [8]) was 97%, the “Population Pyknosed Nuclei (%)” value (U2OS [2]; [8]) was 6% and the “Population Tubulin-Different-Phenotype (%)” value (U2OS [2]; [8]) was 12%. For the same compound, the “Total Cell Count” value (U2OS [2]; [8]) was 114, the “Population Apoptotic (%)” value (U2OS [2]; [9]) was 76% and the “Population Fragmented Nuclei (%)” value (U2OS [2]; [9]) was 38%. The “Population Healthy Nuclei (%)” value (U2OS [2]; [9]) was 33%, the “Population Hoechst High Intensity Objects (%)” value (U2OS [2]; [9]) was 6% and the “Population Membrane Permeable-Phenotype (%)” value (U2OS [2]; [9]) was 7%. For the same compound, the “Population Mitochondria Different-Phenotype (%)” value (U2OS [2]; [9]) was 7%, the “Population Mitotic Cells (%)” value (U2OS [2]; [9]) was 23% and the “Population Normal (%)” value (U2OS [2]; [9]) was 93%. For the same compound, the “Population Pyknosed Nuclei (%)” value (U2OS [2]; [9]) was 27%, the “Population Tubulin-Different-Phenotype (%)” value (U2OS [2]; [9]) was 17% and the “Total Cell Count” value (U2OS [2]; [9]) was 161. For the same compound, the “Population Apoptotic (%)” value (U2OS [2]; [10]) was 92%, the “Population Fragmented Nuclei (%)” value (U2OS [2]; [10]) was 50% and the “Population Healthy Nuclei (%)” value (U2OS [2]; [10]) was 29%. The “Population Hoechst High Intensity Objects (%)” value (U2OS [2]; [10]) was 18%, the “Population Membrane Permeable-Phenotype (%)” value (U2OS [2]; [10]) was 26% and the “Population Mitochondria Different-Phenotype (%)” value (U2OS [2]; [10]) was 26%. The “Population Mitotic Cells (%)” value (U2OS [2]; [10]) was 7%, the “Population Normal (%)” value (U2OS [2]; [10]) was 81% and the “Population Pyknosed Nuclei (%)” value (U2OS [2]; [10]) was 20%. The “Population Tubulin-Different-Phenotype (%)” value (U2OS [2]; [10]) was 26%, the “Total Cell Count” value (U2OS [2]; [10]) was 80 and the “Population Apoptotic (%)” value (U2OS [2]; [11]) was 33%. The “Population Fragmented Nuclei (%)” value (U2OS [2]; [11]) was 8%, the “Population Hoechst High Intensity Objects (%)” value (U2OS [2]; [11]) was 6% and the “Population Membrane Permeable-Phenotype (%)” value (U2OS [2]; [11]) was 0%. For the same compound, the “Population Mitochondria Different-Phenotype (%)” value (U2OS [2]; [11]) was 14%, the “Population Mitotic Cells (%)” value (U2OS [2]; [11]) was 66% and the “Population Normal (%)” value (U2OS [2]; [11]) was 93%. The “Population Pyknosed Nuclei (%)” value (U2OS [2]; [11]) was 9%, the “Population Tubulin-Different-Phenotype (%)” value (U2OS [2]; [11]) was 12% and the “Total Cell Count” value (U2OS [2]; [11]) was 198. For the same compound, the “Population Apoptotic (%)” value (U2OS [2]; [12]) was 57%, the “Population Fragmented Nuclei (%)” value (U2OS [2]; [12]) was 11% and the “Population Healthy Nuclei (%)” value (U2OS [2]; [12]) was 82%. For the same compound, the “Population Hoechst High Intensity Objects (%)” value (U2OS [2]; [12]) was 3%, the “Population Membrane Permeable-Phenotype (%)” value (U2OS [2]; [12]) was 3% and the “Population Mitochondria Different-Phenotype (%)” value (U2OS [2]; [12]) was 21%. For the same compound, the “Population Mitotic Cells (%)” value (U2OS [2]; [12]) was 42%, the “Population Normal (%)” value (U2OS [2]; [12]) was 96% and the “Population Pyknosed Nuclei (%)” value (U2OS [2]; [12]) was 5%. The “Population Tubulin-Different-Phenotype (%)” value (U2OS [2]; [12]) was 13%, the “Total Cell Count” value (U2OS [2]; [12]) was 127 and the “Population Apoptotic (%)” value (U2OS [2]; [13]) was 84%. The “Population Fragmented Nuclei (%)” value (U2OS [2]; [13]) was 33%, the “Population Healthy Nuclei (%)” value (U2OS [2]; [13]) was 33% and the “Population Hoechst High Intensity Objects (%)” value (U2OS [2]; [13]) was 13%. For the same compound, the “Population Membrane Permeable-Phenotype (%)” value (U2OS [2]; [13]) was 20%, the “Population Mitochondria Different-Phenotype (%)” value (U2OS [2]; [13]) was 16% and the “Population Mitotic Cells (%)” value (U2OS [2]; [13]) was 16%. The “Population Normal (%)” value (U2OS [2]; [13]) was 86%, the “Population Pyknosed Nuclei (%)” value (U2OS [2]; [13]) was 32% and the “Population Tubulin-Different-Phenotype (%)” value (U2OS [2]; [13]) was 37%. The “Total Cell Count” value (U2OS [2]; [13]) was 180, the “Population Apoptotic (%)” value (U2OS [2]; [14]) was 91% and the “Population Fragmented Nuclei (%)” value (U2OS [2]; [14]) was 50%. For the same compound, the “Population Healthy Nuclei (%)” value (U2OS [2]; [14]) was 27%, the “Population Hoechst High Intensity Objects (%)” value (U2OS [2]; [14]) was 34% and the “Population Membrane Permeable-Phenotype (%)” value (U2OS [2]; [14]) was 80%. The “Population Mitochondria Different-Phenotype (%)” value (U2OS [2]; [14]) was 53%, the “Population Mitotic Cells (%)” value (U2OS [2]; [14]) was 8% and the “Population Normal (%)” value (U2OS [2]; [14]) was 65%. For the same compound, the “Population Pyknosed Nuclei (%)” value (U2OS [2]; [14]) was 22%, the “Population Tubulin-Different-Phenotype (%)” value (U2OS [2]; [14]) was 66% and the “Total Cell Count” value (U2OS [2]; [14]) was 82.
